Data: ChEMBL document CHEMBL4368874, “Synthesis, biological evaluation, and structure activity relationship (SAR) study of pyrrolidine amide derivatives as N-acylethanolamine acid amidase (NAAA) inhibitors” (Medchemcomm, 2019)
Activity calls are given as the source filed them. The calls are words filed in the database; no cut-off is given here.

T1: N-acylethanolamine-hydrolyzing acid amidase (Rattus norvegicus, UniProt Q5KTC7)
T1 sequence (Q5KTC7 whole entry): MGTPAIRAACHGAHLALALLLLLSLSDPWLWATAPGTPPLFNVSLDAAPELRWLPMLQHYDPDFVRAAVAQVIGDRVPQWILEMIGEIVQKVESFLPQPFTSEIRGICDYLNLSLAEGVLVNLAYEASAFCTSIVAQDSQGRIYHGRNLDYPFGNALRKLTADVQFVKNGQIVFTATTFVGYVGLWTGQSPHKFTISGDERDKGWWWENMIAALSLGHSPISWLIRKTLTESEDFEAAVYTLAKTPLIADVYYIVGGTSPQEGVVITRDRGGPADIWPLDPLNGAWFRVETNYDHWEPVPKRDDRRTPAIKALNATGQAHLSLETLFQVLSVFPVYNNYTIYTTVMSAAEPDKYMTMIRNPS

T2: Fatty-acid amide hydrolase 1 (Rattus norvegicus, UniProt P97612)
T2 sequence (P97612 whole entry): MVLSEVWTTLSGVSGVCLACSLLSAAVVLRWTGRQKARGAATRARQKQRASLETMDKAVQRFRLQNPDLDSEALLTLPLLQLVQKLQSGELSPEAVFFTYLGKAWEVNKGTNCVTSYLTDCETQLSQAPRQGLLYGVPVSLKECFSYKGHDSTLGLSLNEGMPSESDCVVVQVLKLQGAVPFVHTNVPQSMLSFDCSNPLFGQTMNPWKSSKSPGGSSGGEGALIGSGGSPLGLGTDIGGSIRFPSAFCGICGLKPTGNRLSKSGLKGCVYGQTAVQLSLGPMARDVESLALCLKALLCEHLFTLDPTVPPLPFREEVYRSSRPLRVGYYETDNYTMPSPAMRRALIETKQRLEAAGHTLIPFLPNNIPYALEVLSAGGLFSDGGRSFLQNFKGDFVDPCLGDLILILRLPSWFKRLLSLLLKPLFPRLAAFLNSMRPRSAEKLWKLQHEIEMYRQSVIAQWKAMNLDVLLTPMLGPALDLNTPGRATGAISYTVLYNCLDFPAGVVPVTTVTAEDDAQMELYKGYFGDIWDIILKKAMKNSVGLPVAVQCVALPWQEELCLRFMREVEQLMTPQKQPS

T3: N-acylethanolamine-hydrolyzing acid amidase (Rattus norvegicus) (UniProt Q5KTC7)
T3 sequence (whole entry): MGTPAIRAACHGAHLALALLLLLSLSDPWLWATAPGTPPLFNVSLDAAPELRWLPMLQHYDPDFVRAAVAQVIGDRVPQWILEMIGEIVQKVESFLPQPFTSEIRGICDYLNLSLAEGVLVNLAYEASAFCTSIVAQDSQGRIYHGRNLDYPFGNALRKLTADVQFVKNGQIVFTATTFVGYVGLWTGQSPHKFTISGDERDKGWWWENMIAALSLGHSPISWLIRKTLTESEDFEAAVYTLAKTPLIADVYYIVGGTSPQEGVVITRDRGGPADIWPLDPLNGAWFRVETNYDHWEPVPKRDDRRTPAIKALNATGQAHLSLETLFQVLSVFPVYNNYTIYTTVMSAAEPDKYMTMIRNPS

T4: Acid ceramidase (Rattus norvegicus) (UniProt Q6P7S1)
T4 sequence (whole entry): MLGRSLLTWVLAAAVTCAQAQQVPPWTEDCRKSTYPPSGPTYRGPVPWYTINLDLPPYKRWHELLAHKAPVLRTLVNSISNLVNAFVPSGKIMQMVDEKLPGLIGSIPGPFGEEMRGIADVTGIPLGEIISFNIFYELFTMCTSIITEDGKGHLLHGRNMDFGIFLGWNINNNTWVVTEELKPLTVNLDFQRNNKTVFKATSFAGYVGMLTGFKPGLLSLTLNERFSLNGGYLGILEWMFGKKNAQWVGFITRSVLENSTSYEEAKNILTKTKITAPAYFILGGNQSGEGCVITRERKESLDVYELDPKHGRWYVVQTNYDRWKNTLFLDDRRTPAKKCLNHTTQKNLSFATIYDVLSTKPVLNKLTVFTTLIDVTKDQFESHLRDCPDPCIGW


Assays:
[1] = target: T1, N-acylethanolamine-hydrolyzing acid amidase; experiment: Inhibition of rat NAAA expressed in HEK293 cells using heptadecenoylethanolamide as substrate after 30 mins HPLC-MS/MS analysis
In short: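 Enzyme source: HEK293 cells stably overexpressing rat NAAA, grown in DMEM/10% FBS with G418. Cells were sonicated in 20 mM Tris-HCl pH 7.5 with 0.32 M sucrose, and the 800 × g supernatant was used. 30 µg protein was incubated with 25 µM heptadecenoylethanolamide for 30 min at 37 °C in 50 mM phosphate pH 4.5 with 0.1% Triton X-100 and 3 mM DTT. Stopped with methanol containing heptadecanoic acid internal standard; remaining substrate measured by HPLC-MS/MS; IC50 from curve fitting.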

[2] = target: T2, Fatty-acid amide hydrolase 1; experiment: Inhibition of rat FAAH expressed in HEK293 cells using [3H]AEA as substrate after 30 mins HPLC-MS/MS analysis; format: cell-based; settings: in the assay text read “anandamide” for “[3H]AEA”
In short: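 Lysate supernatant from HEK293 cells overexpressing rat FAAH (sonication in Tris-sucrose, 800 × g spin). 30 µg protein incubated at 37 °C with 25 µM anandamide in 50 mM Tris-HCl pH 8.0 containing 0.05% fatty-acid-free BSA. Quenched with methanol containing heptadecanoic acid internal standard; remaining substrate quantified by HPLC-MS/MS; IC50 by curve fitting.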

[3] = target: T3, N-acylethanolamine-hydrolyzing acid amidase (Rattus norvegicus); experiment: Reversible inhibition of rat NAAA expressed in HEK293 cells at 5 uM using heptadecenoylethanolamide as substrate after 8 hrs by rapid dilution based HPLC-MS/MS analysis; format: cell-based
Mus musculus [4] = experiment: Anti-inflammatory activity in mouse model of LPS-induced acute lung injury at 30 mg/kg, po qd for 5 days co-treated with 2 mg/kg, ip bid PPAR-alpha antagonist MK886 by hematoxylin and eosin staining-based light microscopic analysis; format: functional, organism-based
In short: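 129s mice (20-22 g), 6-8 per group, were anesthetized and given intratracheal LPS (7 mg/kg) in PBS. Oral dosing at 30 mg/kg once daily (vehicle: saline, 5% PEG 400, 5% Tween 80) started on the LPS day, together with MK886 at 2 mg/kg i.p. Sacrifice at day 5. Lungs were fixed in paraformaldehyde, embedded in paraffin, sectioned at 5 µm and stained with H&E.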

Mus musculus [5] = experiment: Anti-inflammatory activity in mouse model of LPS-induced acute lung injury assessed as reduction in leukocytes in lungs at 30 mg/kg, po qd for 5 days by hematoxylin and eosin staining-based light microscopic analysis; format: functional, organism-based
In short: (§1)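 129s mice (20-22 g), randomly grouped at 6-8 per group. Under anesthesia they received intratracheal LPS (7 mg/kg) in PBS. From the day of LPS they got oral dosing once daily at 30 mg/kg in saline with 5% PEG 400 and 5% Tween 80, or vehicle alone. Killed 5 days after LPS. Lungs were fixed in paraformaldehyde at 4 °C, paraffin-embedded, cut at 5 µm and H&E-stained.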

Mus musculus [6] = experiment: Anti-inflammatory activity in mouse model of LPS-induced acute lung injury assessed as reduction in lung edema at 30 mg/kg, po qd for 5 days by hematoxylin and eosin staining-based light microscopic analysis; format: functional, organism-based; in short: as §1
[7] = Half life in pH 5 phosphate buffer by HPLC analysis; format: physicochemical
In short: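 Compound at 1 µM final (DMSO ≤1%) in 50 mM phosphate buffer pH 5.0, held at 37 °C for 16 h; remaining compound determined by HPLC.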

[8] = Half life in pH 7.4 tris-HCl buffer by HPLC analysis
[9] = Half life in rat 80% plasma by HPLC analysis; format: ADME, cell-free
In short: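 Fresh rat plasma diluted to 80% (v/v) with PBS pH 7.4. Compound added to 1 µM final (DMSO ≤1%), incubated at 37 °C for 16 h; remaining compound measured by HPLC.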

[10] = target: T4, Acid ceramidase (Rattus norvegicus); experiment: Inhibition of rat acid ceramidase at 100 uM using N-lauroylceramide as substrate after 30 mins by LC-MS analysis relative to control
In short: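 100 µg recombinant rat acid ceramidase incubated for 30 min at 37 °C in 50 mM phosphate pH 5.0 with 0.1% Triton X-100, 3 mM DTT, 100 µM N-lauroylceramide substrate and test compound. Stopped with methanol containing 1 nmol heptadecanoic acid; products analysed by LC/MS.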

Rattus norvegicus = species on record: Rattus norvegicus; experiment: Selectivity ratio of IC50 for rat FAAH expressed in HEK293 cells to IC50 for rat […]; format: cell-based
[11] = target: T2, Fatty-acid amide hydrolase 1; experiment: Inhibition of rat FAAH expressed in HEK293 cells using anandamide as substrate after 30 mins HPLC-MS/MS analysis
[12] = compound: O=C(/C=C/c1ccc(-c2ccccc2)cc1)N1CCCC1; experiment: Competitive inhibition of rat NAAA expressed in HEK293 cells assessed as substrate Km at 5 uM using heptadecenoylethanolamide as substrate after 30 mins by Michaelis Menten plot analysis (reference value: 207 +/- 16 uM); format: cell-based
[13] = compound: O=C(/C=C/c1ccc(-c2ccccc2)cc1)N1CCCC1; experiment: Competitive inhibition of rat NAAA expressed in HEK293 cells assessed as substrate Vmax at 5 uM using heptadecenoylethanolamide as substrate after 30 mins by Michaelis Menten plot analysis (reference value: 5.89 +/- 0.12 nmol/min/mg protein); format: cell-based

Molecule | IC50 [1] [µM] | further results
Cc1ccc(CCCCCCC(=O)N2CCCC2)cc1 | 9.6 | –
O=C(CCCCCCc1cccs1)N1CCCC1 | 14.1 | –
O=C(CCCCCCc1ccccc1F)N1CCCC1 | 13.7 | –
O=C(CCc1ccc(-c2ccccc2F)cc1)N1CCCC1 | 2.8 | –
O=C(CCCCCCc1cccc(F)c1)N1CCCC1 | 7.3 | –
O=C(CCCCCCc1ccsc1)N1CCCC1 | 13.2 | –
O=C(CCCCCCc1cccc(Cl)c1)N1CCCC1 | 3.7 | –
O=C(/C=C/c1ccc(-c2ccccc2)cc1)N1CCCC1 | 1.5 | inhibition [3]: Active; IC50 [2]: 550 µM; Activity (Mus musculus [4]): inactive; Activity (Mus musculus [5]): Active; Activity (Mus musculus [6]): Active; half-life [7]: > 16 h; half-life [8]: > 16 h; half-life [9]: > 16 h
O=C(CCc1ccc(-c2cccnc2)cc1)N1CCCC1 | > 100 | –
O=C(CCc1ccc(Oc2ccccc2)cc1)N1CCCC1 | > 100 | IC50 [2]: 120 µM
O=C(CCc1ccc(-c2cccs2)cc1)N1CCCC1 | > 100 | –
Cc1ccc(-c2ccc(CCC(=O)N3CCCC3)cc2)cc1 | 33.2 | –
O=C(CCc1ccc(C2CCCCC2)cc1)N1CCCC1 | 0.5 | inhibition [10]: < 10%; Ratio IC50 (Rattus norvegicus): > 200
O=C(CCCCCCc1cccnc1)N1CCCC1 | > 100 | –
O=C(O)c1cccc(CCCCCCC(=O)N2CCCC2)c1 | > 100 | –
O=C(CCc1ccc(-c2cccc(Cl)c2)cc1)N1CCCC1 | 25.4 | –
COC(=O)c1ccc(CCCCCCC(=O)N2CCCC2)cc1 | > 100 | –

Molecule | IC50 [1] [µM] | further results
O=C(CCCCCCc1ccc(O)cc1)N1CCCC1 | 5.6 | –
O=C(CCCC/C=C/c1cccc(OCc2ccccc2)c1)N1CCCC1 | > 100 | –
O=C(CCc1ccc(-c2ccccc2)cc1)N1CCCC1 | – | IC50 [2]: 91.5 µM
Cc1ccccc1CCCCCCC(=O)N1CCCC1 | 68.4 | –
CCCc1ccc(CCCCCCC(=O)N2CCCC2)cc1 | > 100 | –
O=C(CCc1ccc(-c2ccc(Cl)cc2)cc1)N1CCCC1 | 48.6 | –
O=C(CCc1ccc(-c2cccc(F)c2)cc1)N1CCCC1 | 1.8 | –
O=C(CCCCCCc1ccccc1Cl)N1CCCC1 | > 100 | –
O=C(CCc1ccc(-c2ccsc2)cc1)N1CCCC1 | 2.5 | –
O=C(/C=C/C=C/c1ccc2c(c1)OCO2)N1CCCC1 [TRICHOSTACHINE] | 4.1 | IC50 [11]: 61.3 µM
COc1cccc(CCCCCCC(=O)N2CCCC2)c1 | > 100 | –
O=C(CCc1ccc(-c2ccccc2Cl)cc1)N1CCCC1 | > 100 | –
O=C(CCc1ccc(-c2ccc(F)cc2)cc1)N1CCCC1 | 3.4 | –
O=C(CCC1CCC(c2ccccc2)CC1)N1CCCC1 (configuration not stated) | 0.48 | IC50 [2]: 66 µM
O=C(CCCCc1ccc2c(c1)OCO2)N1CCCC1 | 5.5 | IC50 [2]: 42.8 µM
O=C(CCCC/C=C/c1ccc(OCc2ccccc2)cc1)N1CCCC1 | > 100 | –
N-acylethanolamine-hydrolyzing acid amidase (Rattus norvegicus), Q5KTC7 (protein) MGTPAIRAACHGAHLALALLLLLSLSDPWLWATAPGTPPLFNVSLDAAPELRWLPMLQHYDPDFVRAAVAQVIGDRVPQWILEMIGEIVQKVESFLPQPFTSEIRGICDYLNLSLAEGVLVNLAYEASAFCTSIVAQDSQGRIYHGRNLDYPFGNALRKLTADVQFVKNGQIVFTATTFVGYVGLWTGQSPHKFTISGDERDKGWWWENMIAALSLGHSPISWLIRKTLTESEDFEAAVYTLAKTPLIADVYYIVGGTSPQEGVVITRDRGGPADIWPLDPLNGAWFRVETNYDHWEPVPKRDDRRTPAIKALNATGQAHLSLETLFQVLSVFPVYNNYTIYTTVMSAAEPDKYMTMIRNPS | – | Km [12]: 322 µM; Vmax [13]: 5.88 nmol/min/mg

Now from value to molecule, other results behind:

IC50 [1] [µM] | Molecule | further results
> 100 | Cc1ccccc1-c1ccc(CCC(=O)N2CCCC2)cc1 | –
> 100 | O=C(CCc1ccc(-c2ccccn2)cc1)N1CCCC1 | –
0.7 | O=C(CCc1ccc(OC2CCCCC2)cc1)N1CCCC1 | –
> 100 | O=C(O)c1ccc(CCCCCCC(=O)N2CCCC2)cc1 | –
> 100 | O=C(CCCCCCc1cccc(O)c1)N1CCCC1 | –
> 100 | O=C(CCc1ccc(-c2ccc3c(c2)OCO3)cc1)N1CCCC1 | IC50 [2]: 91 µM
2.8 | O=C(CCC1CCC(Oc2ccccc2)CC1)N1CCCC1 (configuration not stated) | IC50 [2]: 45.1 µM
8.3 | Cc1cccc(CCCCCCC(=O)N2CCCC2)c1 | –
> 100 | O=C(CCCCCCc1ccccn1)N1CCCC1 | –
35.4 | COc1ccc(CCCCCCC(=O)N2CCCC2)cc1 | –
16.5 | Cc1cccc(-c2ccc(CCC(=O)N3CCCC3)cc2)c1 | –
> 100 | CCCc1cccc(CCCCCCC(=O)N2CCCC2)c1 | –
8 | O=C(CCCCCCc1ccc(F)cc1)N1CCCC1 | –
5.7 | O=C(CCCCCCC1CCCCC1)N1CCCC1 | –
34.5 | O=C(CCCCCCc1ccc(Cl)cc1)N1CCCC1 | –
> 100 | COC(=O)c1cccc(CCCCCCC(=O)N2CCCC2)c1 | –
